Data as given in ChEMBL document CHEMBL4831478, “Bispecific Estrogen Receptor α Degraders Incorporating Novel Binders Identified Using DNA-Encoded Chemical Library Screening” (J Med Chem, 2021).

Assays:
[1] = system: MCF7; experiment: Antiproliferative activity against human MCF7 cells assessed as growth inhibition preincubated with estradiol for 30 mins followed by compound addition and measured after 72 hrs by CellTiter-Glo assay; type: functional
[2] = target: T1, Estrogen receptor (Homo sapiens, UniProt P03372); experiment: Binding affinity to recombinant His-tagged ERalpha LBD (307 to 554 residue) (unknown origin) expressed in Escherichia coli preincubated for 15 mins followed by ligand addition and measured after 1 hr by fluorescent polarization assay
T1 sequence (P03372 whole entry): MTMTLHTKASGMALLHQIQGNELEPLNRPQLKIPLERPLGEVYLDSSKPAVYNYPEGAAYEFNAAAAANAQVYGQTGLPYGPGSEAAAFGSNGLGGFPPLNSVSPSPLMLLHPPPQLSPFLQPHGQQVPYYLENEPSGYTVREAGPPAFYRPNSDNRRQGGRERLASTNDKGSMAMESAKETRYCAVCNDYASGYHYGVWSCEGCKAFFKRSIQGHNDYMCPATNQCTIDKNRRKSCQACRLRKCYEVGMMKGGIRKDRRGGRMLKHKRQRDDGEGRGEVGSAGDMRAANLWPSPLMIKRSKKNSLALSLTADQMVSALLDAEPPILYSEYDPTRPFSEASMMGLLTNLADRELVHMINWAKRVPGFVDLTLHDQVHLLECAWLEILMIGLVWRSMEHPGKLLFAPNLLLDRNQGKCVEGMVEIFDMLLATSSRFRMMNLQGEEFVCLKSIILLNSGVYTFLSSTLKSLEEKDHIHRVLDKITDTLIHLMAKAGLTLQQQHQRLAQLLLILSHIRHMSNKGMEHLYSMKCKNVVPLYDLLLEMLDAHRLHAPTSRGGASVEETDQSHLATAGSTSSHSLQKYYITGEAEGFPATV
Method in brief: (§1)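 ERα LBD (aa 307–554), WT or D538G, S463P, Y537S, with N-terminal Avi-Tev-His tag, expressed in E. coli T7 Express (20 °C, 12 h, IPTG). Purified by Ni-NTA then size exclusion. Compound preincubated with protein 15 min, fluorescent ligand added, 1 h at room temperature. FP read ex 485/em 535 nm; duplicate runs averaged.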

[3] = Toxicity in CD1 mouse xenografted with human MCF7 cells assessed as change in body weight at 10 mg/kg, sc administered once daily for 28 days; type: organism-based; settings: in vivo, 672 h, time 28 day
Method in brief: (§2)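 Mice implanted with 17β-estradiol pellets (0.18 mg) 2 days before sc right-flank inoculation of 10×10^6 MCF-7 cells in PBS/Matrigel (50:50). Randomized at mean tumor 165 mm³, 8 per group. Dosed 10 mg/kg sc qd; fulvestrant reference 3 mg/mouse sc weekly. Caliper measurements twice weekly, V = 0.5a×b². TGI from medians. Body weight recorded before each dosing.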

[4] = target: Estrogen receptor (Homo sapiens, UniProt P03372, Y537S); experiment: Binding affinity to ERalpha Y537S mutant (unknown origin) expressed in Escherichia coli preincubated for 15 mins followed by ligand addition and measured after 1 hr by fluorescent polarization assay; method in brief: as §1
[5] = target: T1, Estrogen receptor; experiment: Induction of ERalpha degradation in human MCF7 cells assessed as decrease in ERalpha protein expression incubated for 48 hrs by Western blot analysis; type: cell-based
[6] = Microsomal stability in human liver microsomes assessed as intrinsic clearance measured upto 60 mins; type: ADME, Microsome; settings: read-out: CLH
Method in brief: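 Compounds at 2 μM final incubated with pooled human or male mouse liver microsomes. Percent remaining measured at 0, 15, 30, 45 and 60 min and used to calculate in vitro half-life.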

[7] = system: MCF7; experiment: Antitumor activity against human MCF7 cells xenografted in CD1 mouse assessed as tumor growth inhibition at 10 mg/kg, sc administered once daily for 28 days by caliper method; type: functional; settings: 672 h, time 28 day, read-out: TGI; method in brief: as §2
[8] = Plasma protein binding in human; type: ADME, cell-free; settings: read-out: PPB
[9] = AUCinfinity in CD1 mouse at 10 mg/kg, sc administered as single dose […]; type: ADME, organism-based; parameters: route subcutaneous, dose 10 mg/kg; settings: in vivo
[10] = organism: Homo sapiens; experiment: Selectivity index, ratio of DC50 for induction of ERalpha degradation in human MCF7 cells in presence of VHL298 to DC50 for induction of ERalpha degradation in human MCF7 cells; type: cell-based
Method in brief: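 MCF7 cells were treated with a PROTAC dose series, alone or co-treated with the VHL ligand VHL298 (5 μM), for 48 h in total before collection. ERα degradation DC50 was determined under both conditions and the two values compared as a ratio.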

[11] = Bioavailability in CD1 mouse at 10 mg/kg, sc administered as single dose […]; type: ADME, organism-based; settings: in vivo
[12] = Half life in CD1 mouse at 0.3 mg/kg, iv administered as cassette dosing […]; type: ADME, organism-based; settings: in vivo
[13] = system: MCF7; experiment: Antiproliferative activity against human MCF7 cells assessed as growth inhibition preincubated with estradiol for 30 mins followed by compound addition and measured after 7 days by CellTiter-Glo assay; type: functional; settings: MCF7, 168 h, time 7 day
Method in brief: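 MCF7 cells seeded in hormone-deprived media for 72 h. All wells except minimum-signal controls received 0.1 nM estradiol for 30 min, then compound in a 10-point dose series. Incubated 7 days at 37 °C, 5% CO2; ATP content read by CellTiter-Glo 2.0. Duplicate runs averaged.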

[14] = Volume of distribution at steady state in CD1 mouse at 0.3 mg/kg, iv administered as cassette dosing […]; type: ADME, organism-based; settings: in vivo, read-out: Vdss
[15] = system: T47D; experiment: Antiproliferative activity against human T47D cells assessed as growth inhibition incubated for 7 days by CellTiter-Glo assay; type: functional; settings: 168 h, time 7 day
Method in brief: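 Breast lines from ATCC, maintained in ATCC-specified media, treated with increasing compound doses in full-serum (complete) media for 7 days. Relative cell number measured by CellTiter-Glo ATP read-out.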

[16] = Half life in CD1 mouse at 10 mg/kg, sc administered as single dose […]; type: ADME, organism-based; settings: in vivo

Chain of Estrogen receptor (Homo sapiens, UniProt P03372, Y537S) (P03372 whole entry Y537S): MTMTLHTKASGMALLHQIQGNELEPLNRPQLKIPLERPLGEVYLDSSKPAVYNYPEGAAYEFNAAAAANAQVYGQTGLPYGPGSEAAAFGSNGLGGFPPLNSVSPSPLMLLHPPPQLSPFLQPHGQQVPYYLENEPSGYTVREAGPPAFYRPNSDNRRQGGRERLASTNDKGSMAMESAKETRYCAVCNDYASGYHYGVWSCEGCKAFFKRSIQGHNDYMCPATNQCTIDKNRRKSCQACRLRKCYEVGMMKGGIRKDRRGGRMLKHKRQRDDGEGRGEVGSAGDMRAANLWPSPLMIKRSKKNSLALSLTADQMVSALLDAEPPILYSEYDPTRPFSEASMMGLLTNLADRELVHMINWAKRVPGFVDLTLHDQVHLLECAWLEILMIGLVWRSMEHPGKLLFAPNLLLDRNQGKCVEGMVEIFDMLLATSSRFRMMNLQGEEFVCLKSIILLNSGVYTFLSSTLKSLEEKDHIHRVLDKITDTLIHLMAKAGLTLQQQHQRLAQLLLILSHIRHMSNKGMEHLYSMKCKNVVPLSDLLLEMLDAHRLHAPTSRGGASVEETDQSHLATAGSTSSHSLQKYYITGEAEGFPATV

GI50 [1]: > 10000 nM
IC50 [2]: 53 nM
IC50 [4]: 419 nM
DC50 [5]: 6 nM
microsomal CLint [6]: 59 µL/min/mg
fraction unbound [8]: < 0.004
AUC(0-inf) [9]: 14.6 µM·h
bioavailability [11]: > 100%
half-life [12]: 8.7 h
GI50 [13]: 30 nM
Vd [14]: 4.82 L/kg
GI50 [15]: 171 nM
half-life [16]: 17 h
Structure (SMILES): Cc1ncsc1-c1ccc([C@@H](C)NC(=O)[C@@H]2C[C@@H](O)CN2C(=O)[C@H](NC(=O)COCCOCc2cn(CCOc3ccc(N(Cc4cccc(O)c4Cl)CC4(c5ccccc5F)CCCC4)cc3)nn2)C(C)(C)C)cc1
Activity [3]: Non-Toxic
inhibition in vivo at 10 mg/kg [7]: 30.8%
Selectivity Index [10]: 8
